Assay outcomes from PubChem BioAssay.
CFTR F508del cor – CFTR F508del correction in bronchial cells; 350,000 tested, 0.36% active; AID 720511; activity (quench increase), % at 7.58 µM; CFBE cells, YFP halide quenching; stimulated with forskolin plus potentiator P3; % fluorescence drop versus neutral controls;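 active = mean added fluorescence quench of at least 8% versus neutral control, with both replicates also reaching 8%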;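 also: cells transiently co-express mutant CFTR-F508del with the halide-sensitive YFP; corrector assay measuring rescue of mutant channel to the surface after 24 h compound exposure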
FGF22 binding – shifts melting point of recombinant human FGF22; Q9HCT0; recombinant FGF22 thermal shift, SYPRO orange fluorescence; percent of sucrose octasulfate shift, DMSO zero; activity (Tm shift, normalised), % at 9.99 µM; 340,000 tested, 1.5% active;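 active = mean Tm shift, scaled 0 neutral to 100 positive control, at about 1.3% or above, every replicate too, limit read from the data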
Env fusion inh – inhibitors of HIV Env-mediated cell fusion | HeLa-JRFL Env/CEM21 cell fusion, luciferase | inhibition, % at 12.3 µM | 360,000 tested, 1.1% active | AID 651610;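 active = mean replicate inhibition score of at least 50 and every replicate individually at or above 50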;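 also: 0% = plate neutral controls and 100% = maraviroc near 300 nM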
E-sel inducer – E-selectin induction on HUVECs | P16581 | HUVEC E-selectin immunofluorescence imaging; normalized: neutral wells 0, TNF-alpha wells 100 | activation, % at 7.58 µM | 260,000 tested, 0.37% active;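 active = mean E-selectin-positive cell signal at least 10% of the positive control, reached in at least 60% of replicates, without over 20% cell loss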
Target sequence (P16581 whole entry, looked up): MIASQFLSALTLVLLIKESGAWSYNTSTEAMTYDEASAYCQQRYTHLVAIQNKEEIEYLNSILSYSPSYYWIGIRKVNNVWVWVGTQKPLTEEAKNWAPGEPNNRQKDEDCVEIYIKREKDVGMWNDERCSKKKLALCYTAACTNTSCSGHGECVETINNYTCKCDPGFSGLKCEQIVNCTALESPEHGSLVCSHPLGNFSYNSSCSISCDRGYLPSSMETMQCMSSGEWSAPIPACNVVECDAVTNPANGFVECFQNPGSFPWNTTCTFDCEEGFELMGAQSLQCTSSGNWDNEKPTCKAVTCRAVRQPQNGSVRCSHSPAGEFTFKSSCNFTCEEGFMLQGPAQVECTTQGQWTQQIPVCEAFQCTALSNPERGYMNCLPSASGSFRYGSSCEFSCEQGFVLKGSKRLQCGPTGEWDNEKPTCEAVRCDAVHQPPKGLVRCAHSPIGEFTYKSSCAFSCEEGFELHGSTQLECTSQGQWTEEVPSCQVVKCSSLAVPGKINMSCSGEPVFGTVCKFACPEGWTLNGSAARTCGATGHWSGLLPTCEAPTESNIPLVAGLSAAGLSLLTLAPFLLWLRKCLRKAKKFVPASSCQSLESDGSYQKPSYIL
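Read-out basis: % PE-positive cells; Test system: HUVEC primary endothelial cells; Technique: immunofluorescence imaging; Dosing: single-point compound dose.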
S100A4 MyoIIA – S100A4-myosin IIA interaction inhibition; P26447; S100A4/TAMRA-MyoIIA peptide fluorescence polarization; inhibition, % at 10.7 µM; 360,000 tested, 0.14% active; AID 652163;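 active = mean inhibition of at least 70% across replicates, with every replicate also reaching that level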
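Test system – S100A4 monomer (human) · Compound – single-point compound testing · Schedule – 5 min incubation before reading · Probe or stimulus – TAMRA-labelled myosin IIA heavy-chain peptide probe, 5 nM · Benchmarks – neutral control DMSO, positive control TFP · Medium – Calcium-containing HEPES buffer, pH 7.2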
* = called active by the depositor; · = no result shown; + = active, no number; [ ] = dose if it differs, or a comment. Compounds with a hit are over-represented: about 2.7% of the library has one in this group of screens.

SMILES	CFTR F508del cor	FGF22 binding	Env fusion inh	E-sel inducer	S100A4 MyoIIA
O=C(O)C[C@H]1CC[C@@H]2NC[C@H](O)COC[C@H]2O1	-3.2	-0.1	-11.1[16.7 µM]	0.1	8.1
C[N+]1(C)[C@@H]2CC[C@H]1CC(OC(=O)C(CO)c1ccccc1)C2 (some centres not stated)	-0.1	0.0	·	-0.2	-14.5
CN(C)C(=O)Oc1cccc2c(OC(=O)N(C)C)cccc12	·	·	-20.9	·	·
CN1C2CCC1/C(=C/c1ccccn1)C(=O)/C2=C\c1ccccn1	-2.4	0.2	60.2*	5.3	-5.6
C/C=C/c1ccc([C@@H]2[C@H](CO)N3CCCCN(C(=O)Cc4ccncc4)C[C@@H]23)cc1	-0.4	0.0	·	0.6	-4.9
N#Cc1cccc(-c2ccc([C@@H]3[C@H](CO)N4CCCCN(C(=O)Cc5ccccc5)C[C@@H]34)cc2)c1	-0.6	-0.4	·	0.1	-19.0
O=c1cccc2n1CC1CC2CN(c2nc(N3CCCCC3)nc(N3CCCCC3)n2)C1 (configuration not stated)	-2.2	-0.1	82.5*	-0.1	2.4
CCCCn1c(=O)c(C=Nc2cc([N+](=O)[O-])ccc2OC)c(O)n(CCCCl)c1=O	1.8	43.0*	12.5	-0.1	-2.0
CCCCn1c(=O)c(C=Nc2ccc(Cl)cc2)c(O)n(Cc2ccco2)c1=O	·	-0.3	24.9	·	-12.4
Cn1cnc([N+](=O)[O-])c1Sc1ccc([N+](=O)[O-])cc1	0.5	43.4*	4.1	-4.9	2.5
O=C(Cc1ccccc1)N1CCCCN2[C@H](CO)[C@@H](c3ccc(-c4ccccc4)cc3)[C@H]2C1	0.6	·	·	0.3	·
O=c1cccc2n1CC1CC2CN(Cc2c(Cl)cccc2Cl)C1 (configuration not stated)	·	·	6.6	·	·
CC(C)N=C(NC(C)C)N1CC1	-0.1	42.9*	·	0.1	1.7
CC12CCC3C(CCC4(O)CC(O)CCC34C=NO)C1(O)CCC2C1=COC(=O)C1 (configuration not stated)	1.5	-0.2	105.1*	5.2	1.1
COc1ccc(-c2ccc(OC)c(OC)c2OC)cc1	11.9*	-0.2	2.6	·	2.3
N#CC1=C(N)Oc2c(c(=O)oc3ccccc23)C1c1ccc([N+](=O)[O-])o1 (configuration not stated)	-4.7	43.3*	0.9	4.9	-3.6
COC(=O)[C@@H]1[C@@H](CO)[C@@H]2Cn3c(ccc(-c4ccc(F)cc4)c3=O)[C@H]1N2Cc1cccnc1	·	0.0	5.5[16.7 µM]	0.3	18.5
O=C1OCCC1C(=O)c1ccccc1 (configuration not stated)	-3.9	43.5*	6.2	0.4	-0.6
CCCNC(=O)N1[C@@H]2Cn3c(ccc(-c4ccccc4OC)c3=O)[C@H]1[C@@H](C(=O)O)[C@@H]2CO	0.8	0.1	·	0.0	6.5
CC1(C)CC(=O)CC(C)(C)N1O	-5.7	44.9*	-55.2	-0.1	0.3
Cc1cc2c(C(C)C)c(O)c(O)c(C=O)c2c(O)c1-c1c(C)cc2c(C(C)C)c(O)c(O)c(C=O)c2c1O	2.4	0.3	60.6*	3.8	-8.5
C[C@H]1CCC/C=C/[C@@H]2C[C@H](O)C[C@H]2[C@@H](O)/C=C/C(=O)O1	-26.2	-0.3	81.7*	-0.4	-0.7
CN1[C@@H]2c3cccc(=O)n3C[C@H]1[C@H](CO)[C@H]2C(=O)NCC1CC1	·	0.1	2.5[16.7 µM]	0.0	3.6
CC(C)Oc1ccc(C2C(C#N)=C(N)Oc3c2c(=O)oc2ccccc32)cc1 (configuration not stated)	·	·	-47.2	·	·
CC1=NN(c2ccccc2)C(=O)/C1=C/c1c(O)[nH]c(=O)[nH]c1=O	-1.1	1.4*	-4.8	-0.5	-5.2
SMILES	CFTR F508del cor	FGF22 binding	Env fusion inh	E-sel inducer	S100A4 MyoIIA
CC/C=C/CC(=O)N[C@@H](c1ccccc1)[C@@H](O)C(=O)O[C@H]1C[C@@]2(O)[C@@H](OC(=O)c3ccccc3)C3[C@](C)(C(=O)[C@H](OC(C)=O)C(=C1C)C2(C)C)[C@@H](O)C[C@H]1OC[C@@]31OC(C)=O (some centres not stated)	16.9*	-0.2	·	·	-5.8
COC(=O)[C@H]1[C@H](CO)[C@H]2Cn3c(ccc(-c4cncnc4)c3=O)[C@@H]1N2S(=O)(=O)c1ccccc1C	1.4	-0.2	·	-0.3	0.4
CCOC(=O)[C@]12Cc3c(cc(OC)c(OC)c3OC)[C@H]1N(Cc1ccccc1)C(=O)c1ccccc12	-2.4	0.1	63.7*	0.0	-0.7
C[N+]1(C)C2CCC1CC(OC(=O)C(CO)c1ccccc1)C2 (configuration not stated)	5.8	43.5*	17.1	0.3	-7.7
CCCCN=C[C@]12CCC(O)CC1(O)CCC1[C@@H]2CC[C@]2(C)[C@H](C3C=CC(=O)O3)CCC12O (some centres not stated)	0.4	-0.2	81.8*	·	-16.4
O=C(Cc1ccccc1)N1CCCCN2[C@H](CO)[C@H](c3ccc(C#Cc4ccccc4)cc3)[C@@H]2C1	-1.2	0.7	·	-0.4	-1.5
C[C@]12CCC3C(CCC4=CC(O)CC[C@@]43/C=N/O)C1(O)CCC2C1=CC(=O)OC1 (some centres not stated)	-2.9	-0.1	93.0*	·	-5.5
CN(C(=O)Oc1cccc2ccccc12)C1C=CCC1 (configuration not stated)	-1.8	43.5*	-55.3	0.3	-4.5
COc1ccc(CN2C(=O)NC(=O)/C(=C/c3ccc(OC)c(OC)c3OC)C2=O)cc1	0.6	-0.1	3.7	-4.3	-4.9
O=C(Cc1ccncc1)N1CCCCN2[C@H](CO)[C@@H](c3ccc(C#Cc4ccccc4F)cc3)[C@@H]2C1	0.7	0.0	·	1.4	-51.9
CCCCC1(CCC)C(=O)NC(=S)NC1=O	5.8	42.9*	-1.8	0.5	-0.1
COc1cccc2c1C(=O)c1c(O)c3c(c(O)c1C2=O)CC(O)(C(C)=NO)CC3OC1CC(N)C(O)C(C)O1 (configuration not stated)	1.0	-0.3	-346.3	3.3	+
CCOC(=O)[C@]12Cc3cc(OC)c(OC)cc3[C@H]1N(Cc1ccccc1)C(=O)c1ccccc12	2.9	0.1	40.6	-0.2	-0.6
CCC(C)C(=O)N[C@@H](c1ccccc1)[C@@H](O)C(=O)O[C@H]1C[C@@]2(O)[C@@H](OC(=O)c3ccccc3)C3[C@](C)(C(=O)[C@H](OC(C)=O)C(=C1C)C2(C)C)[C@@H](O)C[C@H]1OC[C@@]31OC(C)=O (some centres not stated)	10.6*	0.0	·	·	4.1
CCCNC(=O)N1[C@@H]2Cn3c(ccc(-c4cccc(C(=O)N(C)C)c4)c3=O)[C@H]1[C@@H](C(=O)O)[C@@H]2CO	1.4	0.7	·	-0.1	1.1
CCCN1[C@@H]2c3ccc(-c4cccc(C(=O)N(C)C)c4)c(=O)n3C[C@H]1[C@H](CO)[C@H]2C(=O)OC	·	-0.4	1.2[16.7 µM]	0.7	7.3
